Assay results: ChEMBL document CHEMBL1932954, “An expedient synthesis of honokiol and its analogues as potential neuropreventive agents” (Bioorg Med Chem Lett, 2012)
The source made the active and inactive calls. No cut-off for these calls is given here.

Assays:
SH-SY5Y [1] = assay: Neuroprotective activity in human SH-SY5Y cells assessed as inhibition of CHP and TBHP-induced cell death at 10 uM incubated for 30 mins prior to challenge measured after 3 hrs by MTT assay; type: functional, cell-based
How it was run: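 SH-SY5Y human neuroblastoma cells pretreated with compound at 10 µM for 30 min, then exposed to cumene hydroperoxide (CHP) or tert-butyl hydroperoxide (TBHP) at 300 µM for 3 h. Viability read by MTT and expressed relative to untreated control set as 100%. Mean ± SEM, n = 3; ANOVA.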

SH-SY5Y [2] = assay: Neuroprotective activity in human SH-SY5Y cells assessed as inhibition of MPP+-induced cell death after 24 hrs by MTT assay; type: functional, cell-based
How it was run: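 SH-SY5Y neuroblastoma cells co-treated with MPP+ (1 mM) and compound (10–30 µM) at the same time for 24 h. MTT read-out, given as percent viability versus control without MPP+. Mean ± SEM, n = 4; ANOVA.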

SH-SY5Y [3] = assay: Neuroprotective activity in MPP+-stimulated human SH-SY5Y cells assessed as cell survival at 30 uM measured 24 hrs after MPP+-challenge by MTT assay; type: functional; conditions: read-out: Survival
How it was run: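 SH-SY5Y neuroblastoma cells were co-treated with MPP+ (1 mM) and test compound (10–30 µM) for 24 h, with no pretreatment. Viability was read by MTT assay and given as percent of control without MPP+. Values are mean ± SEM, n = 4, compared by ANOVA.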

[4] = Cytotoxicity against human SH-SY5Y cells assessed as cell viability at 300 uM by MTT assay; type: cell-based; conditions: read-out: Activity
How it was run: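 SH-SY5Y human neuroblastoma cells were exposed to cumene hydroperoxide (CHP) or tert-butyl hydroperoxide (TBHP) at 300 µM for 3 h. Viability was read by MTT assay and expressed relative to untreated control cultures set as 100%. Values are mean ± SEM, n = 3, compared by ANOVA.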

Row | Structure (SMILES) | inhibition (SH-SY5Y [1]) | inhibition (SH-SY5Y [2]) | viability at 30 µM (SH-SY5Y [3]) [%] | viability at 300 µM [4] [%]
1 | C=CCc1cc(-c2cc(CCC)ccc2O)ccc1O | Active | Dose-dependent effect | 83 | 
2 | C=CCc1ccc(O)c(-c2ccc(O)c(CCC)c2)c1 | Active | Dose-dependent effect | 87 | 
3 | CCCc1ccc(O)c(-c2ccc(O)c(CCC)c2)c1 | Active | Dose-dependent effect | 91 | 
4 | C=CCc1cc(-c2ccc(O)c(CC=C)c2)ccc1O | Active | Dose-dependent effect |  | 
5 | C=CCc1ccc(O)c(-c2ccc(O)c(CC=C)c2)c1 | Active | Dose-dependent effect |  | 
6 | CC(C)(C)OO [TERT-BUTYL HYDROPEROXIDE] |  |  |  | 72
7 | CC(C)(OO)c1ccccc1 [CUMENE HYDROPEROXIDE] |  |  |  | 64
8 | C=CCc1cc(-c2cccc(O)c2CC=C)ccc1O | Active | Dose-dependent effect | 79 | 
9 | C#CCc1ccc(O)c(-c2ccc(O)c(CC=C)c2)c1 | Active | Dose-dependent effect | 80 | 
